Measurements as given in the EternaBench riboswitch data.

System: MS2 coat protein
Assay: apparent Kd, MS2 coat protein; higher = weaker binding; RNA-MaP array; FMN 200 µM where present
In short: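 Green signal from SNAP-549-labelled MS2 coat protein was normalised to red-channel RNA signal and to the median Fmax of control clusters. The protein was titrated from 0.7 or 1.5 nM, doubling to 3 µM, without and then with constant ligand, over designs transcribed by stalled E. coli RNA polymerase on Illumina sequencing-chip clusters, in 100 mM Tris-HCl pH 7.5, 80 mM KCl, 4 mM MgCl2, BSA, DTT, yeast tRNA and Tween-20. The apparent Kd is the median of filtered per-cluster binding-curve fits.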

[1] = designed as: OFF switch for flavin mononucleotide, no ligand
[2] = ligand present: flavin mononucleotide, designed as: OFF switch for flavin mononucleotide
[3] = designed as: ON switch for flavin mononucleotide, no ligand
[4] = ligand present: flavin mononucleotide, designed as: ON switch for flavin mononucleotide

Sequence	apparent Kd [1] [nM]	apparent Kd [2] [nM]	apparent Kd [3] [nM]	apparent Kd [4] [nM]
AAGAAACAUGAGGAUCACCCAUGUGAGGAUAUGAUGCGAAUUAUGUAUGUAGUAAGCAUCAGAAGGCACAAAGG	127	203	–	–
UAUUAUUUGGAGAAGGACAUGAGGAUCACCCAUGUCGCCGGGCCCGGGAAACCGGGCCCGGCCAUGUAGGAUAUCCGGGUGGUA	12.7	13.6	–	–
UGAUAGGACAGAGGAUAUACGGAUAGGAUCUACUAUCUUCUUCAAAUAACAUGAGGAUCACCCAUGUAGAAGGCUGUCCUAUCU	15	33	–	–
GGUUGGCGAGGAUAUACAUGAGGAUCACCCAUGUGGUCCUGCGGUAGAAUCGCCCUUUGUAGAAGGCGCGGGUC	69.5	72	–	–
UUACGUCCCGUUUACAUGAGGAUCACCCAUGUCGAAAGAGCGGAGGAUAUGCUACCUAGUUGGUAGCAGAAGGCUGCAACGUCG	–	–	35.2	46.5
CAAAACAUCUCCGUGUUUGUCGAACAUGAGGAUCACCCAUGUAGAAGGCGCUUCGCGUCGCGGAGCGAGGAUAUACGCUGGAUG	11.4	86.3	–	–
CUUAAGCUGGCAAGGGCUGGUGAAGAGGAUAUACAUGCUAAGCGAACCACAUGAGGAUCACCCAUGUAGAAGGCUUCCCAGAAA	159	111	–	–
AUGCUAGUGUGAGGAUAUUAGACAUGAGGAUCACCCAUGUGUAAGAUCAUGACGAUCACGCAUGAUAAGAAGGUACAUUAGCAU	54.6	99.7	–	–
AUACACACGACAGGAUAUGGAAUGUAAGCUCAGAGACAUGAGGAUCACCCAUGUACCUGUCUUGCCCAGAAGGGUCGCAAAAGA	–	–	327	64.5
AGAAACUACGAGAAGGACAUGAAAAGUGCCGCAAACAUGAGGAUCACCCAUGUAGGAUAUCGUAGUUUCAGGAUCGUGAGAUCA	15.8	108	–	–
AUGCCUUAUGUAGGAUAUGCAUAGCAUUGCUAUGCAGAAGGACAUGAGGAUCACCCAUGUAUGUAUUCCAUACAUAUCUGGCAU	29.5	343	–	–
ACAAAUGGAGGAUAUACAUGAGGAUCACCCAUGUUUAUCCUACAUGUGUGAUAAUAAUGUAGAAGGCCAUAUGA	15.9	12.5	–	–
UGUGUGUGGCAGGAUAUUCCGGUCGUUGGUCGGGAAGAAGGGUCUACAUGAGGAUCACCCAUGUGACCGGUUGG	25.6	26.2	–	–
UGGUACAUCGGAGGAUAUCAUGUAUAUACAUGAGGAUCACCCAUGUCGAUGGAGACAUCGGAGAUUGAGAAGGCCGAUGUACCU	–	–	799	33.3
UUAUUAGCAGGAUAUAUCCAGGAUUACAUGAGGAUCACCCAUGUGACCGCUUGAAAUUCUAUAGAAGGGCUUUAUU	33.2	36.4	–	–
AUCAGCUCGUCAGGAUAUACGUCACUGCGUCAGCCGUGUGGUAAGAUCACAUGAGGAUCACCCAUGUAGAAGGGACGAGCUGAU	16.6	247	–	–
AUGCUUCACACAGGAUAUACAUGAGGAUCACCCAUGUGUCCACCGUAGCUGACACGAGCUACGCUGUAGAAGGGUGUGAAGCAU	19.3	52.8	–	–
CGUUAAUAUCGAGGAUAUGUCUAGACACAUGAGGAUCACCCAUGUAUGUGUAUAGAAGGCGAUAUUAACAGCAUGUUACAUGCG	–	–	38.3	16.7
CAGUACUGAGGAUAUACAUGAGGAUCACCCAUGUGUUCCAGCUAGGAAACUUGCAAAAGUAGAAGGCAGUACUG	12.1	30.6	–	–
UCUCAGUCAGGAUAUCGUUAAUUUAAUUGUUUGUAUUAGUUCGAGAAGGGACAUGAGGAUCACCCAUGUACUCA	34	94.6	–	–
UGUGCGUAUGUGAGGAUAUGCUGGUCCUUGGAUCGGCAGAAGGCACAUGAGGAUCACCCAUGUGGUGUCGUACA	493	19.2	–	–

Sequence	apparent Kd [1] [nM]	apparent Kd [2] [nM]	apparent Kd [3] [nM]	apparent Kd [4] [nM]
ACAUGACAAUCAGGAUAUCGACAUGAGGAUCACCCAUGUACGGGUGUCAAUCGAGAAGGGAUUGUAGCGCCAACUGAGACGUUU	78	110	–	–
AAUUUACAUGAGGAUCACCCAUGUGAGGAUAUGAUACUAUGUACUUCGGUACAUAGUAUCAGAAGGCAUGUGGA	129	37.1	–	–
GCCGAAUGAACAUGAGGAUCACCCAUGUACAGGAAACUGAAUGAGGAUAUCCAUAGCAAAGCUAUGGAGAAGGCAUGGGUCGGC	–	–	465	99.7
CUUCGACAUGAGGAUCACCCAUGUCAGGAUAUUGUGUAUCUGGUUUUUUACAGAUAGACAAGAAGGGAUGUGUU	27.1	23.4	–	–
CACCGUUAGCGAGGAUAUCGUACAUGAGGAUCACCCAUGUAAUAAAUGAGAAUUUCGGAUGUAUGCGAGAAGGCGCGAAUCGGC	52.9	40.6	–	–
GGAUAGGACAGAGGAUAUACGUGCUAGAGAUACUAGCAAAAUUUCCUCACAUGAGGAUCACCCAUGUAGAAGGCUGUGCUAUCG	16.4	343	–	–
UUUGUAAUGUCAGGAUAUAUAAUAAGUCAUACAGUAGAAGGGAUAAUAAUACUCAUGUACAUGAGGAUCACCCAUGUUAAAUAU	–	–	98.8	52.4
GGUUGGUAUGAUUGGGUAUGAUACAUGAGGAUCACCCAUGUGCAGGAUAUGUUACACUCACGAUGAUAGAAGGGUAGGGUUUGA	305	270	–	–
AGCUCGGGUUAGGAUAUUCGCAGCAAGAUGACCGAAGAAGGGACCACAUGAGGAUCACCCAUGUUUGUUUAGAA	25.9	24.5	–	–
UUAAGUCAUGUAGGAUAUCCGAUGCGAAGCGUUGGAGAAGGACAUGAGGAUCACCCAUGUUCUAGCGUCUGAGUACAGAUGCAA	27	76	–	–
AGCAGACGAGGAUAUAGAUUUGUUAACAUGAGGAUCACCCAUGUGAUCGAUUAAUCAUAUUUAGAAGGUGUCUGCU	37.7	154	–	–
CGUAGGAUCCAGAAGGCAUGAACAUGAGGAUCACCCAUGUCAAAAUACAUGAGGAUAUGGAUCCUACGAAAAGUGCGAAAGCAC	–	–	5.11	4.38
GUAGAGUAGUGAGGAUAUACGAGAUCGAUAGAUCGGCGAUCCAUUUAUACAUGAGGAUCACCCAUGUAGAAGGCACUUCUCUAC	6.26	62.8	–	–
GCCAAUGUGGAGGAUAUCGACUUCGAAAGAAGUCGAGAAGGCCACACAUGAGGAUCACCCAUGUGAUGCCUGGC	199	231	–	–
GCGUUGAACGAGAAGGCCAAUACAUGAGGAUCACCCAUGUUAAGUUGUUUUGGAGGAUAUCGAACGCAUUCAAUAUUGCAACGC	6.65	5.84	–	–
UGUGCGUUGAUCUUCGAUCGGUGUACAUGAGGAUCACCCAUGUAGGAUAUUCAAAGACGCAGAUAGGAGAAGGACAUCGGAUUU	18.8	17	–	–
UCAAUCACUGGAGGAUAUGUACUAAUUUGCGGUUCCUCGAUAUCUCACAUGAGGAUCACCCAUGUACAGAAGGCUAGUCGGAAA	783	99.7	–	–
AAGUCGACGGUGAGGAUAUAGGUCGAACGACAGAUCUAGAAGGCACAUGAGGAUCACCCAUGUGGGUAACGUCG	19.6	28.4	–	–
GCUUGUGAAGGAUAUACUGGCGGCGUGCGCUCGGCGCGCGCACAUGAGGAUCACCCAUGUAGAAGGUCAGGCGU	13.8	12.5	–	–
UUAUACAUUCGAGGAUAUCGGUGAGAAAUCUUUCGAGAAGGCGAUUCAUGAUUUAUUAUCCUGGACAUGAGGAUCACCCAUGUA	–	–	79.8	60.9
GAUGCAUAUGAGAAGGCGAUCAUGAAACAUGAUCGAGGAUAUCAUGUAAACAUGAGGAUCACCCAUGUAUGGGAAAAGUGCAUC	–	–	72.4	11.4
